Data: ChEMBL document CHEMBL1141933 (J Med Chem, 2005)

Key:
Plasmodium falciparum [1] = test: Effective dose against chloroquine-resistant, pyrimethamine-resistant, mefloquine-sensitive Plasmodium falciparum K1; assay type: functional; details: read-out: ED50 (the source's name)
In short: (§1)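 Asynchronous blood-stage culture (0.5% parasitemia, 0.5% hematocrit) in RPMI-1640 with 20% heat-inactivated human A+ plasma, human A+ erythrocytes. Compound added from DMSO, 48 h at 37 C under 5% CO2/5% O2/90% N2. [8-3H]hypoxanthine then added for a further 24 h and uptake counted. Uninfected-RBC background subtracted; DMSO vehicle = 100% growth. ED50 by linear regression, mean of at least two runs.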

[2] = molecular target: T1, Protein farnesyltransferase (PFT) (Plasmodium falciparum, UniProt Q5EI73+Q5EI74); test: Inhibition of biotinylated lamin B peptide farnesylation by Plasmodium falciparum farnesyltransferase; assay type: protein-complex assay
T1 sequence (Q5EI73 whole entry): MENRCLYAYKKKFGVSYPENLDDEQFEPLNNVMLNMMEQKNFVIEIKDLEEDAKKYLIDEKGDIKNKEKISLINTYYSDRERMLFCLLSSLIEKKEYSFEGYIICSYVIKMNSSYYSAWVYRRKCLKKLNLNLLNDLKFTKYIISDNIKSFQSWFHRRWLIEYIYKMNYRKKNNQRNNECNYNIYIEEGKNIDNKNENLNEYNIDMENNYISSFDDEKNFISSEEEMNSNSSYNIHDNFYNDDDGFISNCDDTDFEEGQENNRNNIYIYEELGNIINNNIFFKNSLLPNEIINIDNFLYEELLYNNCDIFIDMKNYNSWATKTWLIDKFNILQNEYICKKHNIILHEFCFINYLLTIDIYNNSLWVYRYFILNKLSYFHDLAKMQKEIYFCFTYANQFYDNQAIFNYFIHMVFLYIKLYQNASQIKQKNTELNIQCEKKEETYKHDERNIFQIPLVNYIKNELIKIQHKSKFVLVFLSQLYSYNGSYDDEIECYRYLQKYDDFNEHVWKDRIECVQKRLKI
T1 sequence (Q5EI74 whole entry): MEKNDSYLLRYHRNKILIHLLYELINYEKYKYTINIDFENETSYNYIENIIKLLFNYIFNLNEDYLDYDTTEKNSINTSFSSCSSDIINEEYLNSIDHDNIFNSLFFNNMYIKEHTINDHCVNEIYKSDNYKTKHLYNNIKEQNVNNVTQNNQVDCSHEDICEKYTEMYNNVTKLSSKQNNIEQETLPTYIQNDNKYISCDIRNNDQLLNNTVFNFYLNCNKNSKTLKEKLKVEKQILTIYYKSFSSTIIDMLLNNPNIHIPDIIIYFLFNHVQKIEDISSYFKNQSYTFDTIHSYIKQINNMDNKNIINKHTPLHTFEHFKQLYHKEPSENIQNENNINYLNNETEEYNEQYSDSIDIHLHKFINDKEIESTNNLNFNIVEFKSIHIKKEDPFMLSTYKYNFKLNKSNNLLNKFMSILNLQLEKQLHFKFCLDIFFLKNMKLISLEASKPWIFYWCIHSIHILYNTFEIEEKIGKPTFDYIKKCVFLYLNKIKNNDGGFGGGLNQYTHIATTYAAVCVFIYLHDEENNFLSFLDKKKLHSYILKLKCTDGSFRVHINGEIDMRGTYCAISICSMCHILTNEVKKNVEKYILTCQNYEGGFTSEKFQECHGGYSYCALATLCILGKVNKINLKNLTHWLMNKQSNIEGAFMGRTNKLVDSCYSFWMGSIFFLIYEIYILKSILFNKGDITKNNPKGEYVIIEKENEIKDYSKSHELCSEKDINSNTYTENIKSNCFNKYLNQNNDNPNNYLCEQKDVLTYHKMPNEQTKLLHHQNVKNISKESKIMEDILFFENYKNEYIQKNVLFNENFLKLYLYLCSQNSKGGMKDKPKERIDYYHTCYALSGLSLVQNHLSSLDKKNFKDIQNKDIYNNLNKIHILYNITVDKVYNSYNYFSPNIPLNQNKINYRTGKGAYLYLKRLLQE

Plasmodium falciparum [3] = test: Effective dose against chloroquine-resistant, pyrimethamine-resistant, mefloquine-resistant Plasmodium falciparum Dd2; assay type: functional; details: read-out: ED50 (the source's name); in short: as §1
Plasmodium falciparum [4] = test: Effective dose against chloroquine-resistant, pyrimethamine-resistant, mefloquine-sensitive Plasmodium falciparum W2; assay type: functional; details: read-out: ED50 (the source's name); in short: as §1
Plasmodium falciparum [5] = test: Effective dose against chloroquine-sensitive, pyrimethamine-sensitive, mefloquine-sensitive Plasmodium falciparum 3D7; assay type: functional; details: read-out: ED50 (the source's name)
In short: (§2)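 Asynchronous culture in human A+ erythrocytes at 0.5% parasitemia and 0.5% hematocrit, in RPMI-1640 with 20% heat-inactivated human A+ plasma. Compound added in DMSO; 48 h at 37 C under 5% CO2/5% O2/90% N2. [8-3H]hypoxanthine added for a further 24 h, then incorporation counted. Uninfected-RBC background subtracted; DMSO = 100% growth. ED50 by linear regression; ≥2 tests, mean.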

[6] = molecular target: Protein farnesyltransferase (Rattus norvegicus, UniProt Q02293+Q04631); test: Inhibition of biotinylated lamin B peptide farnesylation by rat farnesyltransferase; assay type: protein-complex assay
Plasmodium falciparum [7] = test: Effective dose against chloroquine-sensitive, pyrimethamine-sensitive, mefloquine-sensitive Plasmodium falciparum HB3; assay type: functional; details: read-out: ED50 (the source's name); in short: as §2
Plasmodium falciparum [8] = test: Effective dose against Plasmodium falciparum 3D7; assay type: functional; details: read-out: ED50 (the source's name); in short: as §2
Plasmodium falciparum [9] = test: Effective dose against Plasmodium falciparum; assay type: functional; details: read-out: ED50 (the source's name)

SMILES	EC50 (Plasmodium falciparum [1]) [nM]	IC50 [2] [nM]	EC50 (Plasmodium falciparum [3]) [nM]	EC50 (Plasmodium falciparum [4]) [nM]	EC50 (Plasmodium falciparum [5]) [nM]	IC50 [6] [nM]	EC50 (Plasmodium falciparum [7]) [nM]	EC50 (Plasmodium falciparum [8]) [nM]	EC50 (Plasmodium falciparum [9]) [nM]
C=C(C)CN(C1Cc2cc(C#N)ccc2N(Cc2cncn2C)C1)S(=O)(=O)c1cn(C)cn1 (configuration not stated)	15	0.6	10	21	7	0.7	12	–	–
Cn1cnc(S(=O)(=O)N(Cc2ccccc2)C2Cc3cc(C#N)ccc3N(Cc3cncn3C)C2)c1 (configuration not stated)	9	0.6	8	14	5	1.2	10	–	–
Cn1cnc(S(=O)(=O)N(CC(=O)OC(C)(C)C)C2Cc3cc(C#N)ccc3N(Cc3cncn3C)C2)c1 (configuration not stated)	20	0.9	6	–	5	1.2	7	–	–
Cc1ccccc1CN(C1Cc2cc(C#N)ccc2N(Cc2cncn2C)C1)S(=O)(=O)c1cn(C)cn1 (configuration not stated)	–	1.5	–	–	–	3.4	–	55	–
Cn1cncc1CN1CC(N(Cc2ccccn2)S(=O)(=O)c2ccccn2)Cc2cc(C#N)ccc21 (configuration not stated)	–	2.8	–	–	–	3.8	–	51	–
Cn1cncc1CN1CC(N(CC(=O)NC(C)(C)C)S(=O)(=O)c2nccn2C)Cc2cc(C#N)ccc21 (configuration not stated)	–	8	–	–	–	5	–	> 5000	–
C=C(Br)CN(C1Cc2cc(C#N)ccc2N(Cc2cncn2C)C1)S(=O)(=O)c1cn(C)cn1 (configuration not stated)	10	0.4	10	14	6	0.8	10	–	–
Cn1cnc(S(=O)(=O)N(Cc2ccc3ccccc3c2Br)C2Cc3cc(C#N)ccc3N(Cc3cncn3C)C2)c1 (configuration not stated)	–	28	–	–	–	1000	–	3000	–
Cn1cnc(S(=O)(=O)N(CC(=O)NC(C)(C)C)C2Cc3cc(C#N)ccc3N(Cc3cncn3C)C2)c1 (configuration not stated)	7	1.2	4	8	5	1.5	7	–	–
Cn1cncc1CN1CC(N(CC(=O)NC(C)(C)C)S(=O)(=O)c2cccnc2)Cc2cc(C#N)ccc21 (configuration not stated)	–	25	–	–	–	6	–	2700	–
Cn1cncc1CN1CC(N(CC(=O)NC(C)(C)C)S(=O)(=O)Cc2ccc(F)cc2)Cc2cc(C#N)ccc21 (configuration not stated)	–	42	–	–	–	7.6	–	> 5000	–
Cn1cncc1C(O)(CN1CCC(C#N)=C(c2cccc3ccccc23)C1)c1ccc(C#N)cc1 (configuration not stated)	–	9	–	–	–	–	–	–	> 5000
N#Cc1ccc(Cn2cncc2CN[C@H]2CCN(Cc3cccc(Cl)c3)C2=O)cc1	–	–	–	–	–	–	–	–	> 5000
CSCC[C@H](NC(=O)c1ccc(CNCc2cnc[nH]2)cc1-c1ccccc1C)C(=O)OCc1ccccc1	–	1000	–	–	–	–	–	–	150
CCSC[C@H](CC1CCCCC1)NCc1ccc(C(=O)N[C@@H](CCSC)C(=O)O)c(-c2ccccc2C)c1	–	5	–	–	–	–	–	–	> 5000
Cn1cncc1CN1CC(N(Cc2cc3nsnc3cc2Cl)S(=O)(=O)c2ccccn2)Cc2cc(C#N)ccc21 (configuration not stated)	–	55	–	–	–	10	–	3000	–
Cc1onc(-c2ccccc2)c1CN(C1Cc2cc(C#N)ccc2N(Cc2cncn2C)C1)S(=O)(=O)c1ccccn1 (configuration not stated)	–	0.8	–	–	–	3	–	113	–
Cn1cnc(S(=O)(=O)N(CC2CCN(C(=O)OC(C)(C)C)CC2)C2Cc3cc(C#N)ccc3N(Cc3cncn3C)C2)c1 (configuration not stated)	–	1.1	–	–	–	3.2	–	100	–
Cn1cncc1CN1CC(N(Cc2ccc3ccccc3c2Br)S(=O)(=O)c2ccccn2)Cc2cc(C#N)ccc21 (configuration not stated)	–	165	–	–	–	440	–	2750	–
Cn1cncc1CN1CC(N(CC(=O)NC(C)(C)C)S(=O)(=O)c2ccncc2)Cc2cc(C#N)ccc21 (configuration not stated)	–	1000	–	–	–	160	–	> 5000	–
Cn1cncc1CN1CC(N(CC(=O)NC(C)(C)C)S(=O)(=O)c2ccccn2)Cc2cc(C#N)ccc21 (configuration not stated)	–	1.4	–	–	–	1.8	–	85	–
CSCC[C@H](NC(=O)c1ccc(CNCc2c[nH]cn2)cc1-c1ccccc1C)C(=O)O	–	15	–	–	–	–	–	–	> 20000
CCN(CC)CCCC(C)Nc1ccnc2cc(Cl)ccc12 (configuration not stated) [CHLOROQUINE]	200	–	78	125	8	–	5	–	–
NC(=O)N1CCC(CC(=O)N2CCC([C@H]3c4ncc(Br)cc4CCc4cc(Cl)cc(Br)c43)CC2)CC1 [LONAFARNIB]	–	> 250	–	–	–	–	–	–	3000
O[C@H](c1cc(C(F)(F)F)nc2c(C(F)(F)F)cccc12)[C@@H]1CCCCN1 [MEFLOQUINE]	10	–	100	9	24	–	29	–	–
CCc1nc(N)nc(N)c1-c1ccc(Cl)cc1 [PYRIMETHAMINE]	25000	–	16000	–	39	–	2	–	–
Cn1cncc1[C@@](N)(c1ccc(Cl)cc1)c1ccc2c(c1)c(-c1cccc(Cl)c1)cc(=O)n2C [TIPIFARNIB]	–	7	–	–	–	–	–	–	3000
